Data reported in the EternaBench riboswitch data.

Test system: MS2 coat protein
Assay: apparent Kd, MS2 coat protein; higher = weaker binding; RNA-MaP array; FMN 200 µM where present
Procedure, shortened: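 Stalled E. coli RNA polymerase produced the designs on Illumina sequencing-chip clusters. SNAP-549-labelled MS2 coat protein was added from 0.7 or 1.5 nM, doubling to 3 µM, without and then with constant ligand, in 100 mM Tris-HCl pH 7.5, 80 mM KCl, 4 mM MgCl2, BSA, DTT, yeast tRNA and Tween-20. The apparent Kd is the median of filtered per-cluster fits of green signal normalised to red-channel RNA signal and control-cluster median Fmax.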

[1] = designed as: OFF switch for flavin mononucleotide, no ligand
[2] = ligand present: flavin mononucleotide, designed as: OFF switch for flavin mononucleotide
[3] = designed as: ON switch for flavin mononucleotide, no ligand
[4] = ligand present: flavin mononucleotide, designed as: ON switch for flavin mononucleotide

Sequence | apparent Kd [1] [nM] | apparent Kd [2] [nM] | apparent Kd [3] [nM] | apparent Kd [4] [nM]
ACCCGCAAACGUUGGAAUCGUAAGAGAAGGUGGACAUGAGGAUCACCCAUGUGCAUCCUGCGUUCCAAGGAUAUCUUACUGAAU | 10.9 | 48 | – | –
ACCGAACAUGAGGAUCACCCAUGUGAGGAUAUAGACGUGAAUUAAACACGUAACAAAACUAGAAGGCACUGGGC | 30.8 | 14.9 | – | –
ACCGUGCAAGGAUAUCGUUACCUCGACAUGAGGAUCACCCAUGUGGCCAUAUAGCGAUUGCGAGAAGGUGCGGGUA | 127 | 112 | – | –
ACCUCACAUGAGGAUCACCCAUGUCAGGAUAUACGAAGGUAUAGCGCCGAAUACUGAAGUAGAAGGGACAGGCA | 26.9 | 76.9 | – | –
ACGACAAAAGUCGAACGAUGUAGCAGAAGGACAUGAGGAUCACCCAUGUAAAAUGUAACAGCCAUGUAGGAUAUGCAAAAUCGA | 37.7 | 159 | – | –
ACGACGAAAGUCGAACGAUGUAGCAGAAGGACAUGAGGAUCACCCAUGUCAGCUGUAAAAGCCAUGUAGGAUAUGCUACAUCGA | 3.51 | 4.4 | – | –
ACGCAGCUAGGUGAGGAUAUCGGUGGUAAAACAUGAGGAUCACCCAUGUCCGAAGCUCGGACUUCCGAGAAGGCGCCCGGCUGCA | – | – | 122 | 15.7
ACGCAGCUGGGUAAGGAUAUCGGUGGUAAAACAUGAGGAUCACCCAUGUCCGAAGCUCGGACCUCCGAGAAGGUGCCCGGCUGCG | – | – | 8.17 | 8.14
ACGCGAUGGGAGAAGGUACUUUAAUUAGGUUACACAUGAGGAUCACCCAUGUAAGGAUAUCCCAUCGUUAAAUAUUAUACAGCA | 6.16 | 5.41 | – | –
ACGCUUUGGGAGAAGGUACUUUAAAUUUUUUCCACAUGAGGAUCACCCAUGUAAGGAUAUCCCAUCGUUAAAUAUUCUACAGCA | 8.4 | 7.06 | – | –
ACGGUGGUCACAGGAUAUCCAGCCCGCGUGCCUGGAGAAGGGUGACUCAGAACCACAUGAGGAUCACCCAUGUGCCUUGCCGUA | – | – | 140 | 33.4
ACGUCACAUGAGGAUCACCCAUGUCAGGCCGGACUAGGAUAUUAUCAUGCAGCGUGACCGUGAGAAGGAGUUGGAU | – | – | 104 | 82.2
ACGUCUUAGUAGAAGGGACAUCGGCUGGUAAGCAUCAUCUCCUUCUCACAUGAGGAUCACCCAUGUCAGGAUAUACUAAGAGUC | 12.3 | 38.2 | – | –
ACGUGGAGUCCGCAACAGAACACACAGGAUAUGAGUGGGCACAUGAGGAUCACCCAUGUUACGGAUCAGAAGGGUGUGCUCAUG | – | – | 449 | 56.3
ACUAAACGAGGAUAUACUGACAGGCCUCAGACAUACAUCAAACAUGAGGAUCACCCAUGUAGAAGGCGUAAACU | 37.2 | 36.7 | – | –
ACUAAGAGAGGAUAUACUAACAAACCUCAAACAUACAUCAAACAUGAGGAUCACCCAUGUAGAAGGCUCAAACU | 30.5 | 31.6 | – | –
ACUAAGCGAGGAUAUACUAACAAACCUCAAACAUACAUCAAACAUGAGGAUCACCCAUGUAGAAGGCGCAAACU | 27.3 | 37.6 | – | –
ACUACGAUAGCGAUAUGAUCGAGAGAUCAUGUCGCUAUUUUUAGAAGGACAUGAGGAUCACCCAUGUAGGAUAUGGGACGUGGA | – | – | 70.4 | 27.1
ACUAGAAGCGUGAAAUAUCACAUGAGGAUCACCCAUGUGACGCAGGAUAUAACAAAAUCAGAAGGUUAGAAGGGUGAGCACGCC | – | – | 26.8 | 20.2
ACUAGAUGAGGAUAUACACAUUUUAGUGUUCCUCUAGAUUAACAUGAGGAUCACCCAUGUAGAAGGCAUCAAUU | 56.5 | 183 | – | –
ACUAGAUGAGGAUAUGCACAUUUUAGUGUUCCUCUAGAUUAACAUGAGGAUCACCCAUGUAGAAGGCGUCAAUU | 45.7 | 64.8 | – | –
ACUAGUUGGUAAGGAUAUCCUACACUAUUCUGACCCGUGCAAGCUACAUGAGGAUCACCCAUGUGGGAGAAGGUGCGUCAACGU | 11 | 10.6 | – | –
ACUCGCGGAGAGAAGGGAUUUGUACAUGAGGAUCACCCAUGUCGCACGGUCAGGAUAUCUUCGUCAGGUACAACAUACGUCCCG | – | – | 16.8 | 6.99
ACUGGUCGAGGAUAUACGUGACGUGCUUCGGCACGAGGUCUACAUGAGGAUCACCCAUGUAGAAGGCGACCAGU | 17 | 53.9 | – | –
ACUGUCGCGUGAGGAUAUGGUCUGCAGUGCUGACCAGAAGGCAUGUCGAUAGACAUGAGGAUCACCCAUGUGGUUAGGGCGGCA | – | – | 933 | 467
ACUUAUGAAGGAUAUACUAGCGACAUGCACUCAACACGCGCACAUGAGGAUCACCCAUGUAGAAGGUCAAACAU | 25.8 | 23.1 | – | –
ACUUUAUAUGAGAAGGUGAAGUGGAAACAUGAGGAUCACCCAUGUAAUACGAAGCGUAUUUUUAUCAAGGAUAUCAUAUAAAGA | – | – | 10.8 | 8.81
AGAAAACAUGAGGAUCACCCAUGUAGAAAUAUGGGAGGAUAUACAAAGACGAAAGUCAAGGUAGAAGGCCUAAAGA | – | – | 86.7 | 27.4

Sequence | apparent Kd [1] [nM] | apparent Kd [2] [nM] | apparent Kd [3] [nM] | apparent Kd [4] [nM]
AGAAAACAUGAGGAUCACCCAUGUGAGGAUAUCGAUGUCCAAGGGCGGGUGCGGGACUCGAGAAGGCACUUGGA | 76 | 64.3 | – | –
AGAAACUACGAGAAGGACAUAAAAGGUGCCGCAAACAUGAGGAUCACCCAUGUAGGAUAUCGUAGUUUCAGGAUCGUGAGAUCA | 28.4 | 262 | – | –
AGAAACUACGAGAAGGACAUGAGAACCUUCAAUUACAUGAGGAUCACCCAUGUAGGAUAUCGUAGUUUCAGGAUCGUGAGAUCA | 12.7 | 86 | – | –
AGAAACUACGAGAAGGACAUGAGGAUCACCCAUGUUUCCACUUAGUGGUAUGUAGGAUAUCGUAGUUUCAGGAUCGUGAGAUCA | 5.81 | 6.39 | – | –
AGAAACUACGAGAAGGACAUGUGGUCCUUCGAAAACAUGAGGAUCACCCAUGUAGGAUAUCGUAGUUUCAGGAUCGUGAGAUCA | 18.2 | 4.37 | – | –
AGAAAUUAGUGAGGAUAUGCAUAAUAUUUAGCUGCAGAAGGCACGGACCACAAGACAUGAGGAUCACCCAUGUGGUAUAUAGAU | 24.9 | 30.9 | – | –
AGAAGACAUGAGGAUCACCCAUGUGCACGUGGAGGAGGAUAUGCUAGUAGAAGAUAGAAUGCAGAAGGCCUAAGAA | – | – | 88 | 85.6
AGAAGUUUGUAGAAGGACGACUAAUUUGUAUUCGUAGGAUAUACUAUUUACAUGAGGAUCACCCAUGUUUAAAUGGAACAAUGU | 7 | 10.2 | – | –
AGAAUGGGCGAGAAGGGAGUACAUGAGGAUCACCCAUGUGGUUGAUGGUGCUCAGGAUAUCGAAGGACCAGGGAGCGUCUCUGG | 185 | 302 | – | –
AGACCGCUACGCCGGUUUCACGCACAGGAUAUGCGGUUACAUGAGGAUCACCCAUGUGGCCAUGUGUAGAAGGGUGGUUCGUGC | – | – | 37 | 30.1
AGACCGUUCGAGAAGGUGCGAGAGAAAUGUGAGUGAGGAUAUUGAAACAUGAGGAUCACCCAUGUCAUGAGGAUCGCCGAUGUG | – | – | 39.6 | 31.6
AGACGGAGCAGAGGAUAUACAUGAGGAUCACCCAUGUAAAUGAAAGAUAGCAGCAAAGCUGCAAUGUAGAAGGCUGCUCCGUCA | 29.2 | 83.8 | – | –
AGACGGAGCUGAGGAUAUACAUGAGGAUCACCCAUGUAAGAUCUCCAGGAAACUGGAGAUCAAAAGUAGAAGGCAGCUCCGUCA | 15.1 | 23.1 | – | –
AGAGAAUAGGUAGGAUAUCUUAAUAGAAAGAAUAGAGAAGGACCACAUGAGGAUCACCCAUGUGAAGUCUUGAGACUACAUGGU | 18.1 | 22.9 | – | –
AGAUACAACCAGAAGGACAUGAGGAUCACCCAUGUAGGAUAUGGGUUACACGUUCCUGUGAAUUGUAACGACGCUACGUAGAGU | – | – | 178 | 15
AGAUAUGAUGCAGGAUAUCUAUCUUGAAUGAGGAGAGAAGGGCAAGCAGAGACAUAAGCCUUAUUACAUGAGGAUCACCCAUGU | 10.2 | 7.9 | – | –
AGAUCACAUGAGGAUCACCCAUGUCAGGAUAUCGACUGAACAGCUUCGGCUGUUCAGUCGAGAAGGGACAAUUA | 279 | 860 | – | –
AGAUCUAGGACAGGAUAUACUGAUGGCUUCAUCGAAGAUGAAGCCAUCACAUGAGGAUCACCCAUGUAGAAGGGUCCUAGAUCA | 14.5 | 14.9 | – | –
AGAUGACAAAGUCAUCUCGCGCAGACAUGAGGAUCACCCAUGUAGGAUAUAUUACUCAAAGAGUAAUAGAAGGACAUGUGUCUU | 33.5 | 91.7 | – | –
AGAUGACAAAGUCAUCUCUGACAGACAUGAGGAUCACCCAUGUAGGAUAUACUACUCAAAGAGUAGUAGAAGGACAUGUGUCUU | 33 | 95.7 | – | –
AGAUGACAAGGAUAUACUCGGGAUGCUAGUCGCGAAGAAGCACAUGAGGAUCACCCAUGUAGAAGGUGUAAGAA | 122 | 128 | – | –
AGAUGGCGAGGAUAUACAUGAGGAUCACCCAUGUGAAGAAGAAUAGUGAGGAAGAAAAGUAGAAGGCGCUGUCA | 53.6 | 180 | – | –
AGAUUCAUGGCCCGUUUGGGCUCACAUGAGGAUCACCCAUGUGAGGAUAUGACGUACCUGACUCGUCAGAAGGCGCAUGCGAAA | 7.48 | 15.7 | – | –
AGCAAGUCAGGAUAUGCGAAGUCAGGACACACACUGACGAAGCAGAAGGGACAUGAGGAUCACCCAUGUAAGCA | 29.1 | 42.9 | – | –
AGCAGGUGAGGAUAUCGAUUAAGAUUAACAUUAUUAUUAAACGAGAAGGCACAUGAGGAUCACCCAUGUAAGGA | 29.9 | 41.3 | – | –
AGCAUGCAGUAGGAUAUCGAUCCGCAAUAUGAACGAGAAGGACUGACAUGAGGAUCACCCAUGUGCGUCCUAGG | 16.5 | 19.7 | – | –
AGCAUGCUUGGGUAACCUGGCACAUGAGGAUCACCCAUGUGACAGGAUAUCGACGUAGAUGACGACGAGAAGGGUCUGAUGGGU | 7.61 | 12.3 | – | –
